For 4 compounds, Activity and Kd results are on record in ChEMBL document CHEMBL4813918, “From off-to on-target: New BRAF-inhibitor-template-derived compounds selectively targeting mitogen activated protein kinase kinase 4 (MKK4)” (Eur J Med Chem, 2021).

Experiment [1] has as its target T1, Dual specificity mitogen-activated protein kinase kinase 7 (Homo sapiens) (UniProt O14733).
T1 sequence (whole entry): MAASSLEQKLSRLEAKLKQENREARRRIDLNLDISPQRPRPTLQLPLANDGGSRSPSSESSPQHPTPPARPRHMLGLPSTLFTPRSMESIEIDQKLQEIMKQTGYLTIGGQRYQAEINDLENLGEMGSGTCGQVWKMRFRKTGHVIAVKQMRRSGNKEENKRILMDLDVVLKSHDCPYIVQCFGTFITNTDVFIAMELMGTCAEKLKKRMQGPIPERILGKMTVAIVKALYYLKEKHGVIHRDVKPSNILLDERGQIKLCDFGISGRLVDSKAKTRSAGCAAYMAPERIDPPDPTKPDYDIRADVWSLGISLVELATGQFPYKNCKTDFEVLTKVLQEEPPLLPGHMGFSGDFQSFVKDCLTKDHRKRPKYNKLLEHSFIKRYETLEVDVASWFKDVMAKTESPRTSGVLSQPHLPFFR
Nature of the experiment: Binding affinity to wild type full length human MKK7 (M1 to R419 residues) expressed in mammalian expression system assessed as residual activity at 100 nM measured by Kinomescan assay.

In experiment [2] the target is Mitogen-activated protein kinase kinase kinase 20 (Homo sapiens) (UniProt Q9NYL2). As to the kind of experiment: Binding affinity to wild type partial length human ZAK (M1 to L331) expressed in bacterial expression system assessed as residual activity at 100 nM measured by Kinomescan assay.
Experiment [3] has as its target T2, Dual specificity mitogen-activated protein kinase kinase 4 (Mus musculus, UniProt P47809).
T2 sequence (P47809 whole entry): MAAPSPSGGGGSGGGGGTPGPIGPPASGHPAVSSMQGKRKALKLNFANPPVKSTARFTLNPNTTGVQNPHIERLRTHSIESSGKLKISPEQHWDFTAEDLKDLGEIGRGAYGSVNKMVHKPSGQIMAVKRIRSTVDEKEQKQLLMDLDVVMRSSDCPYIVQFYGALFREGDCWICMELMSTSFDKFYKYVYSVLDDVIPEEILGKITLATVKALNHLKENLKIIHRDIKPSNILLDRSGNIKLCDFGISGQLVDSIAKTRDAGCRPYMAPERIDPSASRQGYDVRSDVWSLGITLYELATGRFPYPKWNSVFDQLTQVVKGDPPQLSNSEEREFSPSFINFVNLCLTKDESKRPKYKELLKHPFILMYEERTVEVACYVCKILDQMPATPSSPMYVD
As to the kind of experiment: Binding affinity to GST tagged mouse MKK4 expressed in Escherichia coli expression system measured by Kinomescan assay. The essentials: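 Competition binding: compound competes with an immobilized multikinase inhibitor for the site on DNA-tagged MKK4. Bound kinase is quantified by qPCR. Kd values are determined in duplicate.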

For experiment [4], the target named is Mitogen-activated protein kinase kinase kinase kinase 5 (Homo sapiens) (UniProt Q9Y4K4). As to the kind of experiment: Binding affinity to wild type partial length human MAP4K5 (M1 to P297) expressed in Bacterial expression system assessed as residual activity at 100 nM measured by Kinomescan assay relative to control.
Mitogen-activated protein kinase kinase kinase kinase 5 (Homo sapiens), sequence (Q9Y4K4 whole entry, looked up): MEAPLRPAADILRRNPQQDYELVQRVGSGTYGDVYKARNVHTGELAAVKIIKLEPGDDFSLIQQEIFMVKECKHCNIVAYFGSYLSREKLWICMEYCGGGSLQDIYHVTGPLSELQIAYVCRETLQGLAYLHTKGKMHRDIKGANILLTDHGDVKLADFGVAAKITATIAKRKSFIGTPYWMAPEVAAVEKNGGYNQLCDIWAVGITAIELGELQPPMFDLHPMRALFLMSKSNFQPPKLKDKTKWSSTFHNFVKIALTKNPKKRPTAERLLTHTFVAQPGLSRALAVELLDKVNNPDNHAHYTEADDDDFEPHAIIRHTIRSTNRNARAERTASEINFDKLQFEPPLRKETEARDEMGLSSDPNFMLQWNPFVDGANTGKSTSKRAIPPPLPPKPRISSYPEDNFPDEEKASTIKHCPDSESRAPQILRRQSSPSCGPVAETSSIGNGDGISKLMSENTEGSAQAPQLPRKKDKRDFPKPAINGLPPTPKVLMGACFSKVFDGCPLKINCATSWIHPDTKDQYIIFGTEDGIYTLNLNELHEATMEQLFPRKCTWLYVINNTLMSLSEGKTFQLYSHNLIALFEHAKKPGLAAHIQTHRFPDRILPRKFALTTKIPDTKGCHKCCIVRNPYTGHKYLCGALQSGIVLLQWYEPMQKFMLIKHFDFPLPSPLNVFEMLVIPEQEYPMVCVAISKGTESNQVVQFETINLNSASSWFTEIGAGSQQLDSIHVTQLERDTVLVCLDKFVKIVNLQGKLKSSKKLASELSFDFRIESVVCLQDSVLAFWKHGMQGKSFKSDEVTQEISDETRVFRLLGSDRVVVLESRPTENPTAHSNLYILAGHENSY

Mitogen-activated protein kinase kinase kinase 20 (Homo sapiens), sequence (Q9NYL2 2-800 limits assumed): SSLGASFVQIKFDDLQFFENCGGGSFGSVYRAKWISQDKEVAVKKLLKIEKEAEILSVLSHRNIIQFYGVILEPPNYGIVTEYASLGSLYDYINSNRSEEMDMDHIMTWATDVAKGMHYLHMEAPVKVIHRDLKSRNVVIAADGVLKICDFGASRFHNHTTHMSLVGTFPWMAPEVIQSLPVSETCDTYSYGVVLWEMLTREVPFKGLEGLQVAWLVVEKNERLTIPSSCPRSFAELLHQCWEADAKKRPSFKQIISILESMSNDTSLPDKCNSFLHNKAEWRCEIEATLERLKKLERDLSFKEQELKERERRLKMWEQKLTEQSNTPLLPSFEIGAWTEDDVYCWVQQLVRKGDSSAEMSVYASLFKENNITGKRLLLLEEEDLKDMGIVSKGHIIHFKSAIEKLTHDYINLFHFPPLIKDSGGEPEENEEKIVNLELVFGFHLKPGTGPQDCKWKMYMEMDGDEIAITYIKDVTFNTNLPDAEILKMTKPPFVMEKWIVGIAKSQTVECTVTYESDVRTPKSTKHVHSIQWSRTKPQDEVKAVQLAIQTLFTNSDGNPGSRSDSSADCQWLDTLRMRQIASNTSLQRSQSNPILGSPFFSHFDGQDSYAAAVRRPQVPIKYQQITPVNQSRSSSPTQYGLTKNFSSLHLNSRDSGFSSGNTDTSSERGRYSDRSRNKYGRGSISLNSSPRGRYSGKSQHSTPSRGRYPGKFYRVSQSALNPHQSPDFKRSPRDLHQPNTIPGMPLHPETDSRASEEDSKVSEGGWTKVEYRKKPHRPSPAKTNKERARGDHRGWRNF

For `O=C(c1cccc(NS(=O)(=O)Cc2ccccc2)c1F)c1c[nH]c2ncc(-c3cnc(C4CC4)nc3)cc12`, the Activity came out at 86% in experiment [1], 80% in experiment [2] and 82% in experiment [4]. The same compound showed a dissociation constant (Kd) in experiment [3] of 1.1 nM.
The like results for `O=C(c1cccc(NS(=O)(=O)Cc2ccccc2)c1F)c1c[nH]c2ncc(-c3cc4c(cc3Cl)OCCO4)cc12` were, in that order, 100%, 94%, 98% and 3.5 nM.
In the same order, the values of `CCCS(=O)(=O)Nc1ccc(F)c(C(=O)c2c[nH]c3ncc(-c4ccc(Cl)cc4)cc23)c1F` [VEMURAFENIB] are 100%, 5.3%, 48% and 8.2 nM.
In the same order, the values of `COc1ncc(-c2cnc3[nH]cc(C(=O)c4cccc(NS(=O)(=O)Cc5ccccc5)c4F)c3c2)cn1` are 70%, 38%, 86% and 0.85 nM.
